Results pooled from the literature.
In brackets after ≈: the same amount, converted by molar mass.
Organism: Staphylococcus epidermidis

| Compound | assay | system | setting | quantity | value |
| --- | --- | --- | --- | --- | --- |
| Cc1c(NN=C(C#N)C2=NC(=O)CS2)c(=O)n(-c2ccccc2)n1C | microbial killing, broth dilution |  |  | MBC | 1 µg/mL (≈ 2.82 µM) |
| CCCCCCCCCC(=O)N[C@@H](Cc1c[nH]c2ccccc12)C(=O)N[C@H](CC(N)=O)C(=O)N[C@@H](CC(=O)O)C(=O)N[C@@H]1C(=O)NCC(=O)N[C@@H](CCCN)C(=O)N[C@@H](CC(=O)O)C(=O)N[C@H](C)C(=O)N[C@@H](CC(=O)O)C(=O)NCC(=O)N[C@H](CO)C(=O)N[C@@H]([C@H](C)CC(=O)O)C(=O)N[C@@H](CC(=O)c2ccccc2N)C(=O)O[C@@H]1C | microbial growth, broth dilution | ATCC35984 | drug-resistant strain | MIC | 1 µg/mL |
| CN[C@H](CC(C)C)C(=O)N[C@H]1C(=O)N[C@@H](CC(N)=O)C(=O)N[C@H]2C(=O)N[C@H]3C(=O)N[C@H](C(=O)N[C@H](C(=O)O)c4cc(O)cc(O)c4-c4cc3ccc4O)[C@H](O)c3ccc(c(Cl)c3)Oc3cc2cc(c3O[C@@H]2O[C@H](CO)[C@@H](O)[C@H](O)[C@H]2O[C@H]2C[C@](C)(N)[C@H](O)[C@H](C)O2)Oc2ccc(cc2Cl)[C@H]1O | microbial growth | ATCC14990 |  | MIC | 0.5 µg/mL |
| CCCCCC/C=C\CCCCCCCCCc1cc(O)cc(O)c1 | microbial growth, broth dilution | ATCC35984 | drug-resistant strain | MIC | > 64 µg/mL |
| Cc1ccc2[nH]c3c(c2c1)CCCC3NCCc1ccc(O)cc1 (centres unmarked) | microbial growth, broth dilution | MRSE |  | MIC | 16 µg/mL |
| CN[C@H](CC(C)C)C(=O)N[C@H]1C(=O)N[C@@H](CC(N)=O)C(=O)N[C@H]2C(=O)N[C@H]3C(=O)N[C@H](C(=O)N[C@H](C(=O)O)c4cc(O)cc(O)c4-c4cc3ccc4O)[C@H](O)c3ccc(c(Cl)c3)Oc3cc2cc(c3O[C@@H]2O[C@H](CO)[C@@H](O)[C@H](O)[C@H]2O[C@H]2C[C@](C)(N)[C@H](O)[C@H](C)O2)Oc2ccc(cc2Cl)[C@H]1O | microbial growth, broth dilution | 12228 |  | MIC | 0.78 µM |
| Cc1ccc2[nH]c3c(c2c1)CCCC3NCCc1ccc(Br)cc1 (centres unmarked) | microbial growth, broth dilution | MRSE |  | MIC | 4 µg/mL |
| CN[C@H](CC(C)C)C(=O)N[C@H]1C(=O)N[C@@H](CC(N)=O)C(=O)N[C@H]2C(=O)N[C@H]3C(=O)N[C@H](C(=O)N[C@H](C(=O)O)c4cc(O)cc(O)c4-c4cc3ccc4O)[C@H](O)c3ccc(c(Cl)c3)Oc3cc2cc(c3O[C@@H]2O[C@H](CO)[C@@H](O)[C@H](O)[C@H]2O[C@H]2C[C@](C)(N)[C@H](O)[C@H](C)O2)Oc2ccc(cc2Cl)[C@H]1O | microbial growth, broth dilution | 12228 | 16 h | MIC | 1.56 µM |
